Data as given in ChEMBL document CHEMBL1121423, “2,4-Dihydro-6-phenyl-1H-s-triazolo[4,3-a][1,4]benzoidiazepin-1-ones with antianxiety and antidepressant activity” (1980).

Experiments:
Assay type in all cases: functional
[1] = organism: Mus musculus; test: Effect on the potentiation of gamma-butyrolactone-induced sleep (gamma-B)
In short: (§1)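 Male albino CF-1 mice, 18-22 g. Compounds were dissolved or suspended in 0.25% aqueous methylcellulose and given intraperitoneally to groups of four or six mice per dose, at multiple dose levels. ED50 was calculated by the Spearman-Karber method.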

[2] = organism: Mus musculus; test: Effect on the prolongation of hypoxic survival time (HS); in short: as §1
[3] = organism: Mus musculus; test: Effect on the antagonism of nicotine-induced death (D); in short: as §1
[4] = organism: Mus musculus; test: Effect of test compound on the potentiation of apomorphine-induced gnawing (AG) in aggregated mice; in short: as §1
[5] = organism: Mus musculus; test: Effect on the potentiation of yohimbine-induced toxicity (Y) in aggregated mice; in short: as §1
[6] = organism: Mus musculus; test: Effect on the antagonism of bicuculline-induced tonic-extensor convulsions (B); in short: as §1
[7] = organism: Mus musculus; test: Effect on the antagonism of nicotine-induced tonic-extensor convulsions (TE) in mice; in short: as §1
[8] = organism: Mus musculus; test: Effect on the antagonism of oxotremorine-induced hypothermia (OX); in short: as §1
[9] = organism: Mus musculus; test: Effect on the antagonism of pentylenetetrazole-induced clonic convulsions (P)

Structure (SMILES)	ED50 [1]	ED50 [2]	ED50 ([3]; Mus musculus, read-out: ED50)	ED50 [4]	ED50 [5]	ED50 ([6]; Mus musculus, read-out: ED50)	ED50 ([7]; Mus musculus, read-out: ED50)	ED50 [8]	ED50 [9]	ED50 [3]	ED50 [6]	ED50 [7]
CC(CN(C)C)Cn1nc2n(c1=O)-c1ccc(Cl)cc1C(c1ccccc1Cl)=NC2 (stereo not given)	2 mg/kg	40 mg/kg	1.1 mg/kg	> 50 mg/kg	> 50 mg/kg	7 mg/kg	1 mg/kg	> 50 mg/kg	–	–	–	–
CN(C)CCCN1c2ccccc2CCc2ccccc21 [IMIPRAMINE]	18 mg/kg	> 50 mg/kg	7 mg/kg	1 mg/kg	4 mg/kg	21 mg/kg	7 mg/kg	1 mg/kg	–	–	–	–
CN1CCN(CCn2nc3n(c2=O)-c2ccc(Cl)cc2C(c2ccccc2Cl)=NC3)CC1	0.2 mg/kg	3.1 mg/kg	–	> 25 mg/kg	> 25 mg/kg	3.1 mg/kg	–	12.5 mg/kg	0.3 mg/kg	–	–	–
CCN(CC)CCCCn1nc2n(c1=O)-c1ccc(Cl)cc1C(c1ccccc1Cl)=NC2	12.5 mg/kg	7 mg/kg	0.8 mg/kg	> 12.5 mg/kg	> 12.5 mg/kg	> 12.5 mg/kg	0.8 mg/kg	10.5 mg/kg	4.4 mg/kg	–	–	–
CN(C)Cc1nnc2n1-c1ccc(Cl)cc1C(c1ccccc1)=NC2 [ADINAZOLAM]	1.6 mg/kg	5 mg/kg	0.13 mg/kg	5.3 mg/kg	–	0.7 mg/kg	0.11 mg/kg	5.3 mg/kg	0.9 mg/kg	–	–	–
Cn1nc2n(c1=O)-c1ccc(Cl)cc1C(c1ccccc1Cl)=NC2	–	2.2 mg/kg	0.002 mg/kg	–	–	–	0.002 mg/kg	–	0.14 mg/kg	–	–	–
Cn1nc2n(c1=O)-c1ccc(Cl)cc1C(c1ccccc1)=NC2	–	–	0.63 mg/kg	> 50 mg/kg	> 50 mg/kg	3 mg/kg	0.63 mg/kg	> 50 mg/kg	2.5 mg/kg	1.1 mg/kg	2 mg/kg	1 mg/kg
CN1CCN(CCCn2nc3n(c2=O)-c2ccc(Cl)cc2C(c2ccccc2Cl)=NC3)CC1	3.7 mg/kg	> 30 mg/kg	0.5 mg/kg	> 25 mg/kg	25 mg/kg	> 25 mg/kg	0.4 mg/kg	25 mg/kg	3.7 mg/kg	–	–	–
CN(C)CCCn1nc2n(c1=O)-c1ccc(Cl)cc1C(c1ccccc1Cl)=NC2	2.2 mg/kg	> 50 mg/kg	1.1 mg/kg	7.4 mg/kg	> 50 mg/kg	14.9 mg/kg	0.9 mg/kg	> 50 mg/kg	6.3 mg/kg	–	–	–
Oc1nnc2n1-c1ccc(Cl)cc1C(c1ccccc1Cl)=NC2	0.4 mg/kg	> 50 mg/kg	0.025 mg/kg	> 50 mg/kg	> 50 mg/kg	1 mg/kg	0.025 mg/kg	> 50 mg/kg	0.08 mg/kg	–	–	–
CN1C(=O)CN=C(c2ccccc2)c2cc(Cl)ccc21 [DIAZEPAM]	0.035 mg/kg	0.2 mg/kg	0.28 mg/kg	> 50 mg/kg	> 50 mg/kg	2.6 mg/kg	0.28 mg/kg	> 50 mg/kg	0.1 mg/kg	–	–	–
CCN(CC)CCn1nc2n(c1=O)-c1ccc(Cl)cc1C(c1ccccc1Cl)=NC2	0.4 mg/kg	4 mg/kg	0.1 mg/kg	> 100 mg/kg	> 100 mg/kg	0.7 mg/kg	0.09 mg/kg	> 100 mg/kg	0.45 mg/kg	–	–	–
CN1CCN(CCn2nc3n(c2=O)-c2ccc(Cl)cc2C(c2ccccc2)=NC3)CC1	5.3 mg/kg	10.5 mg/kg	8 mg/kg	> 50 mg/kg	> 50 mg/kg	17.7 mg/kg	8 mg/kg	14.9 mg/kg	8.8 mg/kg	–	–	–
O=c1n(CCCN2CCN(CCO)CC2)nc2n1-c1ccc(Cl)cc1C(c1ccccc1Cl)=NC2	2 mg/kg	20 mg/kg	0.56 mg/kg	> 30 mg/kg	> 25 mg/kg	12.5 mg/kg	0.5 mg/kg	> 25 mg/kg	6.3 mg/kg	–	–	–
CCN(CC)CCn1nc2n(c1=O)-c1ccc(Cl)cc1C(c1ccccc1)=NC2	1 mg/kg	> 50 mg/kg	1.3 mg/kg	> 50 mg/kg	> 50 mg/kg	10 mg/kg	1.3 mg/kg	> 50 mg/kg	4 mg/kg	–	–	–
CCN(CC)CCCn1nc2n(c1=O)-c1ccc(Cl)cc1C(c1ccccc1Cl)=NC2	5.3 mg/kg	10 mg/kg	1.3 mg/kg	> 50 mg/kg	> 50 mg/kg	> 50 mg/kg	1.1 mg/kg	> 25 mg/kg	8.8 mg/kg	–	–	–
Oc1nnc2n1-c1ccc(Cl)cc1C(c1ccccc1)=NC2	6 mg/kg	> 50 mg/kg	1.6 mg/kg	> 50 mg/kg	> 50 mg/kg	40 mg/kg	1.4 mg/kg	> 50 mg/kg	5.6 mg/kg	–	–	–
CNCCCn1nc2n(c1=O)-c1ccc(Cl)cc1C(c1ccccc1Cl)=NC2	25 mg/kg	9 mg/kg	1.4 mg/kg	> 50 mg/kg	> 50 mg/kg	> 50 mg/kg	1.4 mg/kg	> 50 mg/kg	14.9 mg/kg	–	–	–
CN(C)CCn1nc2n(c1=O)-c1ccc(Cl)cc1C(c1ccccc1)=NC2	5 mg/kg	30 mg/kg	1.4 mg/kg	> 100 mg/kg	> 100 mg/kg	6 mg/kg	0.89 mg/kg	> 100 mg/kg	3.2 mg/kg	–	–	–
CN(C)CCCn1nc2n(c1=O)-c1ccc(Cl)cc1C(c1ccccc1)=NC2	10 mg/kg	> 50 mg/kg	3.6 mg/kg	> 50 mg/kg	> 50 mg/kg	40 mg/kg	3.6 mg/kg	> 50 mg/kg	32 mg/kg	–	–	–
O=c1n(CCCN2CCN(c3ccccc3)CC2)nc2n1-c1ccc(Cl)cc1C(c1ccccc1Cl)=NC2	> 50 mg/kg	> 50 mg/kg	40 mg/kg	> 50 mg/kg	> 50 mg/kg	> 50 mg/kg	40 mg/kg	> 50 mg/kg	> 50 mg/kg	–	–	–
